{"source": "paper PMC6387783", "about": "(Chemistry & biodiversity, 2018)", "key": {"MCF-7 cells": {"test_system": "MCF-7 cells", "format": "cell-based, human", "settings": "peptide 2 μM with R18 1 μM vs peptide alone, HBSS, 10 min, 37 °C", "in_short": "(§1)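 Cells are seeded in μ-slide wells at 20% confluency (HEK293 in poly-L-lysine-coated wells) and grown 24 h, then washed with HBSS (Ca/Mg). Test peptide at 2 μM in HBSS, alone or with R18 1 μM, 10 min, 37 °C, dark; negative control R18 only. Cells washed five times, then live spinning-disk confocal imaging at 37 °C (FAM ex 488 nm, em 525/50 nm). Single-cell intensities background-corrected and normalized to control mean; 30 cells/condition; Kruskal–Wallis test.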"}, "mice": {"test_system": "mice", "settings": "intravenous (tail-vein injection), ref [1]; cited from earlier work"}, "HEK293 cells": {"test_system": "HEK293 cells", "format": "cell-based, human", "settings": "peptide 2 μM with R18 1 μM vs peptide alone, HBSS, 10 min, 37 °C", "in_short": "as §1"}}}
{"substance": "FAM-octaarginine amide [compound 1]", "values": [{"measurement": "effect of membrane dye R18 on peptide permeation", "setting": "MCF-7 cells", "value": "significantly intensified permeation"}, {"measurement": "toxicity", "setting": "mice", "value": "highly toxic"}, {"measurement": "effect of membrane dye R18 on peptide permeation", "setting": "HEK293 cells", "value": "significantly intensified permeation"}]}
